Experimental data taken from ChEMBL document CHEMBL4689842, “EUbOPEN Chemogenomics Library wave 1” (2021).
“And” between values parts separate entries of the source, which are not always exact repeats. Equal entries are not always repeated.

System: U2OS
Test: Multiplex assay against U2OS
Assay type: toxicity, cell-based
Conditions: human
Method in brief: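 Hoechst33342, BioTracker Green Microtubule Cytoskeleton Dye, MitoTracker Red and Annexin V Alexa Fluor 680 were added to live cells at seeding, and imaging on a CQ1 microscope at 37°C and 5% CO2 followed compound addition. Gating by CellPathfinder machine learning separated cells into Hoechst high-intensity objects or normal cells, then normal cells into healthy, pyknosed or fragmented nuclei, then pyknosed cells into mitotic or apoptotic. Per cents of healthy-nucleus cells are reported for the tubulin, mitochondrial-mass and membrane-permeability phenotypes.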

[1] = 12 h, 1 µM, compound concentration 1 uM, replicate 1
[2] = 12 h, 1 µM, compound concentration 1 uM, replicate 2
[3] = 12 h, 10 µM, compound concentration 10 uM, replicate 1
[4] = 12 h, 10 µM, compound concentration 10 uM, replicate 2
[5] = 24 h, 1 µM, compound concentration 1 uM, replicate 1
[6] = 24 h, 1 µM, compound concentration 1 uM, replicate 2
[7] = 24 h, 10 µM, compound concentration 10 uM, replicate 1
[8] = 24 h, 10 µM, compound concentration 10 uM, replicate 2
[9] = 48 h, 10 µM, compound concentration 10 uM, replicate 1
[10] = 48 h, 10 µM, compound concentration 10 uM, replicate 2

## CCCS(=O)(=O)Nc1ccc(F)c(C(=O)c2c[nH]c3ncc(Cl)cc23)c1F [PLX-4720]
[1]
  Population Apoptotic (%): 55%
  Population Fragmented Nuclei (%): 6%
  Population Healthy Nuclei (%): 88%
  Population Hoechst High Intensity Objects (%): 2%
  Population Membrane Permeable-Phenotype (%): 14%
  Population Mitochondria Different-Phenotype (%): 21%
  Population Mitotic Cells (%): 44%
  Population Normal (%): 97%
  Population Pyknosed Nuclei (%): 5%
  Population Tubulin-Different-Phenotype (%): 26%
  Total Cell Count: 145
[2]
  Population Apoptotic (%): 33%
  Population Fragmented Nuclei (%): 7%
  Population Healthy Nuclei (%): 89%
  Population Hoechst High Intensity Objects (%): 15%
  Population Membrane Permeable-Phenotype (%): 12%
  Population Mitochondria Different-Phenotype (%): 24%
  Population Mitotic Cells (%): 66%
  Population Normal (%): 84%
  Population Pyknosed Nuclei (%): 3%
  Population Tubulin-Different-Phenotype (%): 28%
  Total Cell Count: 153
[3]
  Population Apoptotic (%): 50%
  Population Healthy Nuclei (%): 89%
  Population Hoechst High Intensity Objects (%): 3%
  Population Membrane Permeable-Phenotype (%): 8%
  Population Mitochondria Different-Phenotype (%): 30%
  Population Mitotic Cells (%): 50%
  Population Normal (%): 96%
  Population Pyknosed Nuclei (%): 4%
  Population Tubulin-Different-Phenotype (%): 26%
  Total Cell Count: 164
[4]
  Population Apoptotic (%): 0%
  Population Fragmented Nuclei (%): 6%
  Population Healthy Nuclei (%): 88%
  Population Hoechst High Intensity Objects (%): 9%
  Population Membrane Permeable-Phenotype (%): 11%
  Population Mitochondria Different-Phenotype (%): 31%
  Population Mitotic Cells (%): 100%
  Population Normal (%): 90%
  Population Pyknosed Nuclei (%): 5%
  Population Tubulin-Different-Phenotype (%): 23%
  Total Cell Count: 101
[5]
  Population Apoptotic (%): 43%
  Population Fragmented Nuclei (%): 5%
  Population Healthy Nuclei (%): 86%
  Population Hoechst High Intensity Objects (%): 3%
  Population Membrane Permeable-Phenotype (%): 16%
  Population Mitochondria Different-Phenotype (%): 26%
  Population Mitotic Cells (%): 56%
  Population Normal (%): 96%
  Population Pyknosed Nuclei (%): 7%
  Population Tubulin-Different-Phenotype (%): 22%
  Total Cell Count: 201
[6]
  Population Apoptotic (%): 11%
  Population Fragmented Nuclei (%): 3%
  Population Healthy Nuclei (%): 88%
  Population Hoechst High Intensity Objects (%): 11%
  Population Membrane Permeable-Phenotype (%): 9%
  Population Mitochondria Different-Phenotype (%): 25%
  Population Mitotic Cells (%): 88%
  Population Normal (%): 88%
  Population Pyknosed Nuclei (%): 8%
  Population Tubulin-Different-Phenotype (%): 23%
  Total Cell Count: 198
[7]
  Population Apoptotic (%): 20%
  Population Fragmented Nuclei (%): 2%
  Population Healthy Nuclei (%): 92%
  Population Hoechst High Intensity Objects (%): 2%
  Population Membrane Permeable-Phenotype (%): 5%
  Population Mitochondria Different-Phenotype (%): 32%
  Population Mitotic Cells (%): 80%
  Population Normal (%): 97%
  Population Pyknosed Nuclei (%): 5%
  Population Tubulin-Different-Phenotype (%): 24%
  Total Cell Count: 152
[8]
  Population Apoptotic (%): 57%
  Population Fragmented Nuclei (%): 4%
  Population Healthy Nuclei (%): 91%
  Population Hoechst High Intensity Objects (%): 7%
  Population Membrane Permeable-Phenotype (%): 7%
  Population Mitochondria Different-Phenotype (%): 38%
  Population Mitotic Cells (%): 42%
  Population Normal (%): 92%
  Population Pyknosed Nuclei (%): 3%
  Population Tubulin-Different-Phenotype (%): 32%
  Total Cell Count: 93

## COCC(=O)NC/C=C/c1ccc2ncnc(Nc3ccc(Oc4ccc(C)nc4)c(C)c3)c2c1 [CP-724714]
[1]
  Population Apoptotic (%): 40% and 33%
  Population Fragmented Nuclei (%): 7% and 4%
  Population Healthy Nuclei (%): 80% and 89%
  Population Hoechst High Intensity Objects (%): 3%
  Population Membrane Permeable-Phenotype (%): 42% and 18%
  Population Mitochondria Different-Phenotype (%): 29% and 18%
  Population Mitotic Cells (%): 60% and 66%
  Population Normal (%): 96%
  Population Pyknosed Nuclei (%): 11% and 6%
  Population Tubulin-Different-Phenotype (%): 18%
  Total Cell Count: 178 and 153
[2]
  Population Fragmented Nuclei (%): 3% and 8%
  Population Healthy Nuclei (%): 82% and 87%
  Population Hoechst High Intensity Objects (%): 6% and 4%
  Population Membrane Permeable-Phenotype (%): 49% and 27%
  Population Mitochondria Different-Phenotype (%): 43% and 20%
  Population Mitotic Cells (%): 53% and 100%
  Population Normal (%): 93% and 95%
  Total Cell Count: 95 and 141
[3]
  Population Apoptotic (%): 51%
  Population Fragmented Nuclei (%): 17%
  Population Healthy Nuclei (%): 62%
  Population Hoechst High Intensity Objects (%): 13%
  Population Membrane Permeable-Phenotype (%): 35%
  Population Mitochondria Different-Phenotype (%): 87%
  Population Mitotic Cells (%): 48%
  Population Normal (%): 86%
  Population Pyknosed Nuclei (%): 20%
  Total Cell Count: 167
[4]
  Population Apoptotic (%): 80%
  Population Fragmented Nuclei (%): 18%
  Population Healthy Nuclei (%): 63%
  Population Hoechst High Intensity Objects (%): 11%
  Population Membrane Permeable-Phenotype (%): 37%
  Population Mitochondria Different-Phenotype (%): 94%
  Population Mitotic Cells (%): 20%
  Population Normal (%): 88%
  Population Pyknosed Nuclei (%): 18%
  Population Tubulin-Different-Phenotype (%): 100%
  Total Cell Count: 62
[5]
  Population Apoptotic (%): 50% and 38%
  Population Fragmented Nuclei (%): 10% and 2%
  Population Healthy Nuclei (%): 71% and 90%
  Population Hoechst High Intensity Objects (%): 1% and 2%
  Population Mitotic Cells (%): 50% and 61%
  Population Normal (%): 98% and 97%
  Population Pyknosed Nuclei (%): 17%
  Total Cell Count: 186 and 209
[6]
  Population Apoptotic (%): 62% and 36%
  Population Fragmented Nuclei (%): 8% and 3%
  Population Healthy Nuclei (%): 75% and 89%
  Population Hoechst High Intensity Objects (%): 3% and 7%
  Population Membrane Permeable-Phenotype (%): 40% and 20%
  Population Mitochondria Different-Phenotype (%): 53% and 26%
  Population Mitotic Cells (%): 37% and 63%
  Population Normal (%): 96% and 92%
  Population Pyknosed Nuclei (%): 15% and 6%
  Total Cell Count: 106 and 180
[7]
  Population Apoptotic (%): 60%
  Population Fragmented Nuclei (%): 20%
  Population Healthy Nuclei (%): 45%
  Population Hoechst High Intensity Objects (%): 8%
  Population Membrane Permeable-Phenotype (%): 46%
  Population Mitochondria Different-Phenotype (%): 98%
  Population Mitotic Cells (%): 39%
  Population Normal (%): 91%
  Population Pyknosed Nuclei (%): 33%
  Population Tubulin-Different-Phenotype (%): 100%
  Total Cell Count: 156
[8]
  Population Fragmented Nuclei (%): 16%
  Population Healthy Nuclei (%): 54%
  Population Hoechst High Intensity Objects (%): 11%
  Population Membrane Permeable-Phenotype (%): 51%
  Population Mitochondria Different-Phenotype (%): 96%
  Population Mitotic Cells (%): 40%
  Population Normal (%): 88%
  Population Pyknosed Nuclei (%): 28%
  Total Cell Count: 60
[9]
  Population Apoptotic (%): 76%
  Population Fragmented Nuclei (%): 22%
  Population Healthy Nuclei (%): 44%
  Population Hoechst High Intensity Objects (%): 4%
  Population Membrane Permeable-Phenotype (%): 57%
  Population Mitochondria Different-Phenotype (%): 91%
  Population Mitotic Cells (%): 23%
  Population Normal (%): 95%
  Population Pyknosed Nuclei (%): 32%
  Population Tubulin-Different-Phenotype (%): 100%
  Total Cell Count: 163
[10]
  Population Apoptotic (%): 45%
  Population Fragmented Nuclei (%): 14%
  Population Healthy Nuclei (%): 52%
  Population Hoechst High Intensity Objects (%): 14%
  Population Membrane Permeable-Phenotype (%): 84%
  Population Mitochondria Different-Phenotype (%): 96%
  Population Mitotic Cells (%): 55%
  Population Normal (%): 85%
  Total Cell Count: 71
